The chains are these.
B1: tRNA (parent)
chain: GUUCCGUUGGCGUAAUGGUAACGCGUCUCCCUCCUAAGGAGAAGACUGCGGGUUCGAGUCCCGUACGGAACG

This sample holds only a part of the variants without activity.

Variants of B1 are the subject of this series. Kind of series: yeast fitness relative to wild type (ratio to wild type); higher = fitter; tRNA-Arg(CCU), competitive growth, 37 C, YPD. The method in brief:
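The tRNA-Arg(CCU) gene variants were made by chemical synthesis with a 3% per-site mutation rate at 69 sites and inserted at the native genomic locus of Saccharomyces cerevisiae. After pooling, the strains were competed in YPD at 37°C for 24 hours in six parallel replicates. Gene amplicons from the start population and each end population were read by 100-nucleotide paired-end sequencing, and Darwinian fitness relative to wild type was taken from genotype frequency changes. Genotypes needed ≥ 100 starting reads, and estimates < 0.5 were set to 0.5.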
GUUCCGUUGGCGUAAUGGUAACGCGUCUCGCUCCUAAGGAGAAGACUGCGGGUUCGAGACCCGUACGGAACG [C30G U59A]: the yeast fitness was 0.595.
In the case of GUUCCGUUGGCGUAAUGGUAACGCGUCUCGCUCCUAAGGAGAAGACUGCGGGUUCGAGCCCCGUACGGAACG [C30G U59C] it was 0.537; in that of GUUCCGUUGGCGUAAUGGUAACGCGUCUCGCGCCUAAGGAGAAGACUGCGGGUUGGAGUCCCGUACGGAACG [C30G U32G C55G], no more than 0.5.
Turning to GUUCCGUUGGCGUAAUGGUAACGCGUCUCUCUCCUACAGAGAAGACUGCGGGUUCGAGUCCCGUACGGAACG [C30U A37C G38A], the yeast fitness was no more than 0.5.
As for GUUCCGUUGGCGUAAUGGUAACGCGUCUCUCUCCUAAGGAGGAGACUGCGGGUUCGAGUCCCGUACGGAACG [C30U A42G], the figure is 0.8; as for GUUCCGUUGGCGUAAUGGUAACGCGUCUCUCUCCUAAGGAGCAGACUGCGGGUUCGAGUCCCGUACGGAACG [C30U A42C], 0.755.
In the case of GUUCCGUUGGCGUAAUGGUAACGCGUCUCUCUCCUUAGGAGAAGACUGCGGGUUCGGGUCCCGUACGGAACG [C30U A36U A57G] it was no more than 0.5; in that of GUUCCGUUGGCGUAAUGGUAACGCGUCUCGCUCCUAAGGAGAAGACUGCGGCUUCGAGUCCCGUACAGAACG [C30G G52C G67A], no more than 0.5.
In the case of GUUCCGUUGGCGUAAUGGUAACGCGUCUCGCACCUAAGGAGUAGACUGCGGGUUCGAGUCCCGUACGGAACG [C30G U32A A42U] it was no more than 0.5; in that of GUUCCGUUGGCGUAAUGGUAACGCGUCUCGCUCCUAAGGAGAAGACUGCGGGUUCGAAUCCCGUACGAAACG [C30G G58A G68A], 0.705; in that of GUUCCGUUGGCGUAAUGGUAACGCGUCUCGCUCCUAAGGAGAAGACGGCGGGUUCGAGUCCCGUACGGAACG [C30G U47G], no more than 0.5.
Take GUUCCGUUGGCGUAAUGGUAACGCGUCUCGCUCCCAAGGAGAAGACUGCGGGUUCGAGUCCCGUAUGGAACG [C30G U35C C66U]: the yeast fitness was no more than 0.5.
As for GUUCCGUUGGCGUAAUGGUAACGCGUCUCUCUCCUAGGAAGAAGACUGCGGGUUCGAGUCCCGUACGGAACG [C30U A37G G39A], the figure is 0.552; as for GUUCCGUUGGCGUAAUGGUAACGCGUCUCGCUCCUAAGGAGAAGACAGGGGGUUCGAGUCUCCUACGGAACG [C30G U47A C49G C61U G63C], 0.541.
As for GUUCCGUUGGCGUAAUGGUAACGCGUCUCGCCCCUAAGGAGAAGACUGCCGGUUCGAGCCCCGUACGGAACG [C30G U32C G50C U59C], the figure is no more than 0.5; as for GUUCCGUUGGCGUAAUGGUAACGCGUCUCGCUCCUAAGGAGAACACUGCGCGUUCGAGUCCCGUACGGAACG [C30G G44C G51C], 0.549.
On to GUUCCGUUGGCGUAAUGGUAACGCGUCUCUCUCCUAAGGGGAAGACUGCGGGUUCGAGUCCCGUACGGAACG [C30U A40G], for which the yeast fitness was determined as 0.914.
In the case of GUUCCGUUGGCGUAAUGGUAACGCGUCUCUCUCCUAAGGUGAAGACUGCGGGUUCGAGUCCCGUACGGAACG [C30U A40U] it was 0.965.
As for GUUCCGUUGGCGUAAUGGUAACGCGUCUCUCUCCUAAGGCGAAGACUGCGGGUUCGAGUCCCGUACGGAACG [C30U A40C], the figure is 0.792.
For GUUCCGUUGGCGUAAUGGUAACGCGUCUCUCUCCUCAGGAGAAGACUGCGGGUUCGAGUCCCGUACUGAACG [C30U A36C G67U], the yeast fitness came to 0.639.
In the case of GUUCCGUUGGCGUAAUGGUAACGCGUCUCUCUCCUACGGAGAAGACUGCGGGUUCGAGUCCCGUAUGGAACG [C30U A37C C66U] it was no more than 0.5; in that of GUUCCGUUGGCGUAAUGGUAACGCGUCUCUCUCCUUGGGAGAAGACUACGGGUUCGAGUCCCGUACGGAGCG [C30U A36U A37G G48A A70G], no more than 0.5; in that of GUUCCGUUGGCGUAAUGGUAACGCGUCUCUCUCCUACGGAGAAGACUGCGGGUUCGAGUCCCGUACGGAACG [C30U A37C], 0.729.
As for GUUCCGUUGGCGUAAUGGUAACGCGUCUCUCUCCUAGGGAGAAGACUGCGGGUUCGAGUCCCGUACGGAACG [C30U A37G], the figure is 0.656; as for GUUCCGUUGGCGUAAUGGUAACGCGUCUCUCUCCUAAGGCGAAGACUGCGGGUUCGAGUCCCCCACGGAACG [C30U A40C G63C U64C], no more than 0.5.
In the case of GUUCCGUUGGCGUAAUGGUAACGCGUCUCUCUCCUAAGGAGCAGACUGCGGGUUCGAGUCCGGUAGGGAACG [C30U A42C C62G C66G] it was no more than 0.5; in that of GUUCCGUUGGCGUAAUGGUAACGCGUCUCGCUCCUAAGGAGAAGACUGCGGGUUCGAGUCCCAUACGGAACG [C30G G63A], 0.641.
On to GUUCCGUUGGCGUAAUGGUAACGCGUCUCGCUCCUAAGGAGAAGACUGCGGGUUCGAGUCCCCUACGGAACG [C30G G63C], for which the yeast fitness is no more than 0.5.
With GUUCCGUUGGCGUAAUGGUAACGCGUCUCUCUCCUAAGGAGCAGACUGCGGGUUCGAGUCCCGUACCGUACG [C30U A42C G67C A69U], the yeast fitness was no more than 0.5.
As to GUUCCGUUGGCGUAAUGGUAACGCGUCUCGCUCCUAAGGACAAGACUGCGGGUUCGAGUCCCGUACGGAUCG [C30G G41C A70U], the yeast fitness was no more than 0.5.
On to GUUCCGUUGGCGUAAUGGUAACGCGUCUCUCUCCUACGGAGAAGAUUGCGGGUUCGAGUCCCGUACGGAACG [C30U A37C C46U], for which the yeast fitness turned out to be 0.666.
As for GUUCCGUUGGCGUAAUGGUAACGCGUCUCGCUCCUAAGGAGAAGACUGCGGGCUCGAGUCCCGUACGGAACG [C30G U53C], the figure is 0.632.
As for GUUCCGUUGGCGUAAUGGUAACGCGUCUCUCUCCUAAGGCGAAGACUGCGGGUUCGCGUCCCGUACGGAACG [C30U A40C A57C], the figure is no more than 0.5.
In the case of GUUCCGUUGGCGUAAUGGUAACGCGUCUCGCUCCUAAGGAGAAGACUGCGGCUUCGAGUCCCGUACGGCACG [C30G G52C A69C], the yeast fitness was no more than 0.5.
In the case of GUUCCGUUGGCGUAAUGGUAACGCGUCUCGCUCCUAAGGAGAAGACUGCCGGUUCGAGUCCCGUACGGAACG [C30G G50C] it was 0.781.
In the case of GUUCCGUUGGCGUAAUGGUAACGCGUCUCGCUCCUAAGGAGAAGACUGCAGGUUCGAGUCCCGUACGGAACG [C30G G50A] it was 0.72; in that of GUUCCGUUGGCGUAAUGGUAACGCGUCUCUCUCCUAAGGUGAAGACUGAGGGUUCAUGUCCCGUACGGAACG [C30U A40U C49A G56A A57U], no more than 0.5.
